This note sets out measurements from the array DNA melting data of Ke et al. (doi:10.1101/2024.01.08.574731).

Data set [1] can be described thus: folding enthalpy; higher = less favourable; fluorescence melt of hairpins on a sequencing array, two-state fit. To be noted: sodium 0.088 M. The method, boiled down: (§1)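 Hairpins were imaged by Cy3 fluorescence on a sequenced MiSeq flow cell with annealed Cy3 and quencher oligos, in 50 mM Na-HEPES pH 8.0, 25 mM NaCl, in 2.5 °C steps up to 60 °C. Bootstrapped two-state fits of normalised signals gave melting temperature and folding enthalpy. Four replicates were combined by inverse variance, and fitted temperatures were raised by 9.35 °C to match UV melts.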

Data set [2] can be described thus: melting temperature; fluorescence melt of hairpins on a sequencing array, two-state fit, raised by 9.35 °C to match UV melts. To be noted: sodium 0.088 M. Put shortly: as §1

As for GATCAAGCGGTTGATC ((((((....)))))), the folding enthalpy in data set [1] was -38.1 kcal/mol. Also, the Tm in data set [2] was found to be 46.5 °C.

Take GATCAAGCTTTTGATC ((((((....)))))): the folding enthalpy in data set [1] was -34.8 kcal/mol. Moreover, in data set [2], the Tm came out at 44.5 °C.

In the case of GATCAAGGACTTGATC ((((((....)))))), the folding enthalpy in data set [1] is -40 kcal/mol. Besides, in data set [2], the Tm is 50.7 °C.

On to GATCAAGGATTGATC ((((((...)))))), for which, in data set [1], the folding enthalpy is -38.8 kcal/mol. In addition, the Tm in data set [2] was 49.8 °C.

For GATCAAGGGCTTGATC ((((((....)))))), the folding enthalpy in data set [1] is -34.6 kcal/mol. Further, the Tm in data set [2] came to 46.7 °C.

Consider GATCAAGGGTTGATC ((((((...)))))), for which the folding enthalpy in data set [1] was -24 kcal/mol. In addition, the Tm in data set [2] came out at 40.3 °C.

On to GATCAAGTAATTGATC ((((((....)))))), for which the folding enthalpy in data set [1] is -32.1 kcal/mol. For the same sequence, the Tm in data set [2] was 50 °C.

With GATCAAGTATTGATC ((((((...)))))), the folding enthalpy in data set [1] is -43.4 kcal/mol. In addition, the Tm in data set [2] amounted to 51.8 °C.

Turning to GATCAAGTGGTTGATC ((((((....)))))), the folding enthalpy in data set [1] was -27.6 kcal/mol. In data set [2], the Tm is 41.9 °C.

Regarding GATCAAGTTTTTGATC ((((((....)))))), the folding enthalpy in data set [1] was -36 kcal/mol. Further, the Tm in data set [2] amounted to 45.5 °C.

With GATCAATCAGTTGATC ((((((....)))))), in data set [1], the folding enthalpy is -29.6 kcal/mol. Besides, the Tm in data set [2] was determined as 44.4 °C.

In the case of GATCAATCATTTGATC ((((((....)))))), in data set [1], the folding enthalpy was -37.3 kcal/mol. For the same sequence, in data set [2], the Tm came to 45.5 °C.

Take GATCAATCCTTGATC ((((((...)))))): in data set [1], the folding enthalpy was -28.7 kcal/mol. Further, the Tm in data set [2] amounted to 44 °C.

Take GATCAATCGTTTGATC ((((((....)))))): the folding enthalpy in data set [1] was -33.8 kcal/mol. Also, in data set [2], the Tm came out at 45.7 °C.

Consider GATCAATCTATTGATC ((((((....)))))), for which the folding enthalpy in data set [1] was -43.2 kcal/mol. Moreover, the Tm in data set [2] turned out to be 49.8 °C.

For GATCAATCTGTTGATC ((((((....)))))), the folding enthalpy in data set [1] was -35.1 kcal/mol. In addition, the Tm in data set [2] is 45.6 °C.

On to GATCAATGACTTGATC ((((((....)))))), for which the folding enthalpy in data set [1] is -29.1 kcal/mol. The Tm in data set [2] worked out at 39.7 °C.

In the case of GATCAATGCCTTGATC ((((((....)))))), the folding enthalpy in data set [1] was -26.2 kcal/mol. Moreover, in data set [2], the Tm is 45.3 °C.

GATCAATGGGTTGATC ((((((....)))))): the folding enthalpy in data set [1] is -35.5 kcal/mol. For the same sequence, in data set [2], the Tm worked out at 48.3 °C.

GATCAATTCCTTGATC ((((((....)))))): the folding enthalpy in data set [1] is -35.3 kcal/mol. Further, the Tm in data set [2] was 45.4 °C.

With GATCAATTTGTTGATC ((((((....)))))), in data set [1], the folding enthalpy was -35.6 kcal/mol. Moreover, in data set [2], the Tm is 47.3 °C.

Take GATCACAACCGTGATC ((((((....)))))): the folding enthalpy in data set [1] was -39.2 kcal/mol. For the same sequence, in data set [2], the Tm stood at 57.2 °C.

Regarding GATCACAATGTGATC ((((((...)))))), the folding enthalpy in data set [1] is -36.8 kcal/mol. The Tm in data set [2] stood at 55.6 °C.

Regarding GATCACAATTGTGATC ((((((....)))))), the folding enthalpy in data set [1] is -41.6 kcal/mol. The Tm in data set [2] was found to be 56.1 °C.

For GATCACACTAGTGATC ((((((....)))))), the folding enthalpy in data set [1] is -43.4 kcal/mol. Further, in data set [2], the Tm amounted to 58.8 °C.

As to GATCACAGACGTGATC ((((((....)))))), in data set [1], the folding enthalpy is -37 kcal/mol. Further, the Tm in data set [2] stood at 57 °C.

Consider GATCACAGATGTGATC ((((((....)))))), for which the folding enthalpy in data set [1] was -37.8 kcal/mol. Besides, the Tm in data set [2] is 56.8 °C.

Turning to GATCACAGCGTGATC ((((((...)))))), the folding enthalpy in data set [1] was -42 kcal/mol. Besides, the Tm in data set [2] came to 61.9 °C.

With GATCACAGGCGTGATC ((((((....)))))), the folding enthalpy in data set [1] is -36 kcal/mol. Besides, the Tm in data set [2] was found to be 57.3 °C.

For GATCACAGGTGTGATC ((((((....)))))), in data set [1], the folding enthalpy was -36.4 kcal/mol. The Tm in data set [2] was 59.9 °C.

GATCACAGTGGTGATC ((((((....)))))): the folding enthalpy in data set [1] is -50 kcal/mol. Besides, in data set [2], the Tm was determined as 56.5 °C.

For the sequence GATCACATATGTGATC ((((((....)))))), the folding enthalpy in data set [1] is -41.9 kcal/mol. In addition, the Tm in data set [2] turned out to be 58.9 °C.

For GATCACATCAGTGATC ((((((....)))))), in data set [1], the folding enthalpy is -42.1 kcal/mol. Further, the Tm in data set [2] turned out to be 58.4 °C.

Take GATCACATCCGTGATC ((((((....)))))): in data set [1], the folding enthalpy is -46 kcal/mol. Further, the Tm in data set [2] came to 56.6 °C.

Consider GATCACATTGTGATC ((((((...)))))), for which, in data set [1], the folding enthalpy is -33.7 kcal/mol. Further, the Tm in data set [2] was determined as 57.9 °C.

Regarding GATCACCAACGTGATC ((((((....)))))), the folding enthalpy in data set [1] was -41.6 kcal/mol. Moreover, the Tm in data set [2] is 53.8 °C.

GATCACCAAGGTGATC ((((((....)))))): the folding enthalpy in data set [1] was -43.3 kcal/mol. In addition, in data set [2], the Tm was determined as 60 °C.

With GATCACCACAGTGATC ((((((....)))))), the folding enthalpy in data set [1] was -40.4 kcal/mol. The Tm in data set [2] stood at 57.4 °C.
